Measured values reported in ChEMBL document CHEMBL3822410, “Novel substituted isoxazole FXR agonists with cyclopropyl, hydroxycyclobutyl and hydroxyazetidinyl linkers: Understanding and improving key determinants of pharmacological properties” (Bioorg Med Chem Lett, 2016).
Converted amounts (≈) assume the structure as drawn. The source made the active and inactive calls. The calls are words filed in the database; no cut-off is given here.

Experiments:
[1] = target: T1, Bile acid receptor (Homo sapiens) (UniProt Q96RI1); assay: Agonist activity at C-terminal Gal4-tagged human FXR (187 to 472 residues) expressed in HEK-293 cells co-expressing pFRluc by mammalian one hybrid assay relative to GW4064; format: cell-based; settings: HEK293
T1 sequence (whole entry): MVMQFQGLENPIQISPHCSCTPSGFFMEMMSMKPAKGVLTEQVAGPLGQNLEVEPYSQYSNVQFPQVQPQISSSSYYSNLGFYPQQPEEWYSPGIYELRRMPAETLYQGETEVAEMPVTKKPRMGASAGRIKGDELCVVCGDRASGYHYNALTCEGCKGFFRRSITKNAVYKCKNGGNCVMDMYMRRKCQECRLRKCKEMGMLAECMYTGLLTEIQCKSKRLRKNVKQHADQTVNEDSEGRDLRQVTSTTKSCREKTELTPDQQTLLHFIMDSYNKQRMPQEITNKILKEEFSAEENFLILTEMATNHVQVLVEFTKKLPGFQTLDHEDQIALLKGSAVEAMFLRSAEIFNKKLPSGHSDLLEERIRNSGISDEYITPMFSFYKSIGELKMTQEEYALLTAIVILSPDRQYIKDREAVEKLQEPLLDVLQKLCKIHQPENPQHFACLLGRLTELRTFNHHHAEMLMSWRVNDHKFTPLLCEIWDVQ
Summary of the method: (§1)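 Transient transfection of HEK293 cells with Gal4 DBD–human FXR LBD (187–472) chimera under CMV promoter plus pFRluc Gal4-driven firefly luciferase reporter. Cells treated with serial compound dilutions. EC50 from at least three experiments; efficacy is extrapolated maximum signal of the dose-response, GW4064 set to 100%.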

[2] = Permeability of the compound assessed as compound influx measured after 16 hrs by PAMPA assay; format: ADME
Summary of the method: (§2)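 PAMPA, 16 h at rt. Flux = [C_acceptor/(C_donor + C_acceptor)] × 100 × 2. Membrane enrichment = C_membrane × 2/(C_acceptor + C_donor), membrane phase extracted into a volume equal to the acceptor or donor compartment.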

[3] = target: T2, Nuclear receptor subfamily 1 group I member 2 (Homo sapiens, UniProt O75469); assay: Agonist activity at PXR (unknown origin) up to 5 uM
T2 sequence (O75469 whole entry): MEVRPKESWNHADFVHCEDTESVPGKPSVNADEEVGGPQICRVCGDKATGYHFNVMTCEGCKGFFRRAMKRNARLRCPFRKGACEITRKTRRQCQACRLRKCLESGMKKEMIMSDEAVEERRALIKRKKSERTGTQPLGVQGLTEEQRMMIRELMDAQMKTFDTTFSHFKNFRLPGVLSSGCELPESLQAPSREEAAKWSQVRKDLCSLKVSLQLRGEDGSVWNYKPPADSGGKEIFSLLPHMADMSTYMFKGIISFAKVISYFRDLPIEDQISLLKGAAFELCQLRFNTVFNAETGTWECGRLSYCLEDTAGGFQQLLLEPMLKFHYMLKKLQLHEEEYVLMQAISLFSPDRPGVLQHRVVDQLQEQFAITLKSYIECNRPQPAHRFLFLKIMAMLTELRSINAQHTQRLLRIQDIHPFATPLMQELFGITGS

[4] = Permeability of the compound assessed as compound enrichment in membrane compartment measured after 16 hrs by PAMPA assay relative to control; format: ADME; summary of the method: as §2
[5] = target: T3, Bile acid receptor (Homo sapiens, UniProt Q96RI1); assay: Agonist activity at GST-tagged FXR LBD (187 to 472 residues) (unknown origin) assessed as FXR interaction with b-CPSSHSSLTERHKILHRLLQEGSPS-COOH by FRET assay
T3 sequence (Q96RI1 whole entry): T1 sequence (whole entry)

[6] = target: T1, Bile acid receptor (Homo sapiens); assay: Agonist activity at GST-tagged FXR LBD (187 to 472 residues) (unknown origin) assessed as FXR interaction with b-CPSSHSSLTERHKILHRLLQEGSPS-COOH by FRET assay relative to GW4064
[7] = target: T3, Bile acid receptor; assay: Agonist activity at C-terminal Gal4-tagged human FXR (187 to 472 residues) expressed in HEK-293 cells co-expressing pFRluc by mammalian one hybrid assay; format: cell-based, HEK293; summary of the method: as §1
[8] = Aqueous solubility of the compound; format: physicochemical; settings: buffer
[9] = test system: Mus musculus; assay: Reduction in total cholesterol level in high fat diet enriched with cholesterol fed C57BL/6J mouse plasma at 10 mg/kg, po through gavage for 10 days measured after 4 hrs of final dosage relative to vehicle treated-control; format: functional, organism-based
Summary of the method: (§3)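 C57BL/6J mice pre-fed and kept on high fat diet (60% kcal fat) with 1% (w/w) cholesterol; 10 mg/kg by oral gavage for 10 days. Plasma total cholesterol and triglycerides taken at sacrifice 4 h after final dose, expressed as % change versus vehicle group.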

[10] = Apparent oral volume of distribution in C57BL/6J mouse at 5 mg/kg; format: ADME, organism-based; settings: in vivo
Summary of the method: (§4)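 Mice dosed 5 mg/kg orally and 1 mg/kg intravenously; bioavailability from both arms, all other parameters (AUC, Cmax, T1/2, Cl/F, Vd/F) calculated from the oral arm.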

[11] = Cmax in C57BL/6J mouse at 5 mg/kg, po and 1 mg/kg, iv; format: ADME, organism-based; settings: in vivo; summary of the method: as §4
[12] = AUC in C57BL/6J mouse at 5 mg/kg, po and 1 mg/kg, iv; format: ADME, organism-based; settings: in vivo; summary of the method: as §4
[13] = Apparent oral clearance in C57BL/6J mouse at 5 mg/kg; format: ADME, organism-based; settings: in vivo; summary of the method: as §4
[14] = Oral bioavailability in C57BL/6J mouse at 5 mg/kg; format: ADME, organism-based; settings: in vivo; summary of the method: as §4
[15] = Half life in C57BL/6J mouse at 5 mg/kg, po and 1 mg/kg, iv; format: ADME, organism-based; settings: in vivo; summary of the method: as §4
[16] = test system: Mus musculus; assay: Reduction in total triglyceride level in high fat diet enriched with cholesterol fed C57BL/6J mouse plasma at 10 mg/kg, po through gavage for 10 days measured after 4 hrs of final dosage relative to vehicle treated-control; format: functional, organism-based; summary of the method: as §3

| Efficacy [1] [%] | permeability [2] [%] | Activity [3] | fold change (FC) [4] | EC50 [5] [nM] | Efficacy [6] [%] | EC50 [7] [nM] | solubility [8] [µM] | Vd/F [10] [L/kg] | Cmax [11] [ng/mL] | AUC [12] [ng·h/mL] | CL/F [13] [mL/min/kg] | bioavailability [14] [%] | half-life [15] [min] | SMILES | Activity [9] | Activity [16] |
| --- | --- | --- | --- | --- | --- | --- | --- | --- | --- | --- | --- | --- | --- | --- | --- | --- |
| 71 | 35 | Not Active | 3 | 7 | 102 | 552 | 197 (≈ 116 µg/mL) | – | – | – | – | – | – | O=C(O)c1cncc(N2CC(O)(c3ccc(OCc4c(-c5c(Cl)cccc5Cl)noc4C4CC4)cc3Cl)C2)c1 | – | – |
| 78 | 46 | Not Active | 11 | 9 | 100 | 110 | 171 (≈ 105 µg/mL) | 0.8 | 1470 | 960 | 16 | 18 | 36 | CC(C)n1nc(C(=O)O)cc1[C@H]1C[C@](O)(c2ccc(OCc3c(-c4c(Cl)cccc4Cl)noc3C3CC3)cc2Cl)C1 | Active | Active |
